Screening results deposited in PubChem by several laboratories.
Mac1 fbg enh = enhancers of CD11b/CD18 adhesion to fibrinogen, primary screen, K562 cells, luminescence; Integrin beta-2 (Homo sapiens) + Integrin alpha-M (Homo sapiens), P05107+P11215; 0.07% of 93,000 active; activation, % at 10 µM; ATPlite luminescence; AID 1499, 2009;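 active = 10 µM primary screen giving 50% or more activity, confirmed by 40% or more on retest at that dose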
Target sequence (P05107 whole entry, looked up, other chains not shown): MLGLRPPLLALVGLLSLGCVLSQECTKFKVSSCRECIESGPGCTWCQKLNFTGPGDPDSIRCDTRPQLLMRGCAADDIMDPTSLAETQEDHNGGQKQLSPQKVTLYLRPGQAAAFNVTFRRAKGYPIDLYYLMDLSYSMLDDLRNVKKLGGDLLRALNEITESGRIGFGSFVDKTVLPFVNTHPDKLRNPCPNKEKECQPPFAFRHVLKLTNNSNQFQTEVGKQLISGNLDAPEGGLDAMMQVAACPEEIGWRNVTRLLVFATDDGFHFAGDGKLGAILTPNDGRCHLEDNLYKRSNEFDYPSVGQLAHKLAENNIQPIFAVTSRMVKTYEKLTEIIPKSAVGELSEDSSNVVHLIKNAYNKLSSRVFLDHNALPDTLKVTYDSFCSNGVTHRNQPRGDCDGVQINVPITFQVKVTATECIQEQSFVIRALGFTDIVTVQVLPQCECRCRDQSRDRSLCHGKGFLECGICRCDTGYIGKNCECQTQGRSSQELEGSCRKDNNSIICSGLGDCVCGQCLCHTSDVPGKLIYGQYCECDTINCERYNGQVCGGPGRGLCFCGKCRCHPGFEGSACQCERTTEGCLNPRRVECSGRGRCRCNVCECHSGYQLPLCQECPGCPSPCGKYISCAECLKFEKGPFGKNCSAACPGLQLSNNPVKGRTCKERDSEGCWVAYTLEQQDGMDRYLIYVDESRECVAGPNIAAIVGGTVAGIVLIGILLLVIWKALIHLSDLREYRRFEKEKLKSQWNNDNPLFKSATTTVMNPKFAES
tolC growth inh = growth inhibitors of E. coli tolC mutant, primary screen, strain BW25113 ΔtolC::kan, 384-well; OD615; AID 573, 2007; growth inhibition, % at 10 µM (by protocol); 2.2% of 65,000 active;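 active = growth inhibition at or above a cutoff equal to the mean over every tested compound plus 3 SD, cut at about 60% in these data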;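 note: growth measured after 20 h incubation at 37 °C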
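Test system: E. coli BW25113 ΔtolC::kan bacteria | Medium: Kanamycin-containing LB broth (50 µg/mL) | Dosing: One dose of 10 µM final | Times: 20 h incubation with compound, 37 °C | Detection: Optical density read at 615 nm | Read-out basis: Percent growth inhibition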
Mac1 fbg inh = inhibitors of CD11b/CD18 adhesion to fibrinogen, primary screen, K562 cells, luminescence | 0.54% of 93,000 active | inhibition, % at 10 µM | ATPlite luminescence; Mn2+ added to activate the integrin | Integrin beta-2 (Homo sapiens) + Integrin alpha-M (Homo sapiens), P05107+P11215 | AID 1497, 2009;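 active = primary inhibition of 50% or more at 10 µM, then 40% or more on retest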
E coli WT exp = growth inhibitors of wild-type E. coli, primary screen, strain BW25113, expanded library, OD600; 0.15% of 98,000 active; OD600 absorbance; growth inhibition, % at 100 µM;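 active = growth inhibition above about 50% at one test dose, limit read from the data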;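 note: growth measured after 20 h incubation at 37 °C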
Each line names hits and unclear results; the compound was inactive in the other large screens. The full list was thinned out, with hits kept by preference.

c1ccc(N2CCN(c3ncnc4c3oc3ccccc34)CC2)cc1	tolC growth inh 94
CCCn1c(=O)c(C(=O)NCc2ccccn2)c(O)c2ccccc21	none (no result: Mac1 fbg enh, Mac1 fbg inh)
O=C1c2ccccc2C(=O)N1CCC(c1ccc(F)cc1)c1ccco1 (stereo unspecified)	tolC growth inh 77
Cc1cccc(N2CCN(C(=O)c3cn(C)c(=O)c4c3c3ccccc3n4C)CC2)c1C	tolC growth inh 83
CCC(C)Sc1nc2ccccc2n1CC(=O)O (stereo unspecified)	none (no result: tolC growth inh)
O=C(Oc1c(CN2CCOCC2)cc(Cl)c2cccnc12)c1ccc(F)cc1	none
CCCSc1nsc(NC(=O)C(c2ccccc2)c2ccccc2)n1	Mac1 fbg inh 98 (no result: tolC growth inh)
CCc1ccc(N/C(SCc2ccccc2C)=C(/C#N)C(=O)NCc2ccco2)cc1	none (no result: Mac1 fbg enh, tolC growth inh, Mac1 fbg inh)
CC(C)Cn1c(=O)c(C(=O)Nc2cnccn2)c(O)c2ccccc21	tolC growth inh 100
c1ccc2c(N3CCCCC3)nc(N3CCCC3)nc2c1	none
CC(NC(=O)Nc1nnc(C(F)(F)F)s1)(C(F)(F)F)C(F)(F)F	Mac1 fbg inh 99, E coli WT exp 71
Cc1ccc(Cl)cc1N1CCN(Cc2nnnn2Cc2ccco2)CC1	tolC growth inh 65
CCCn1c(C)nc2c(c1=O)c1nc3ccccc3nc1n2CCc1ccccc1	none (no result: Mac1 fbg enh, Mac1 fbg inh, E coli WT exp)
Cc1cccc(N2CCN(C(=O)Cc3c(C(=O)O)[nH]c4ccc(Cl)cc34)CC2)c1C	tolC growth inh 87
COc1ccc(O)c(C(=O)c2cnc3onc(C)c3c2)c1	none
N#Cc1cccc(NC(=O)Nc2cccs2)c1	E coli WT exp 73 (no result: Mac1 fbg enh, Mac1 fbg inh)
Cc1cccc(NC(=S)NCC(c2cccnc2)N(C)C)c1 (stereo unspecified)	none (no result: tolC growth inh, E coli WT exp)
CN(c1ccccc1)S(=O)(=O)c1ccc(NC(=O)c2ccc(-c3ccccc3)cc2)cc1	none (no result: Mac1 fbg enh, tolC growth inh, Mac1 fbg inh)
Cc1ccnc(N/C=C(\C#N)c2nc(-c3cccc(Br)c3)cs2)c1	none (no result: tolC growth inh)
O=C(N/N=C\c1cc(Br)cs1)C1COc2ccccc2O1 (stereo unspecified)	none (no result: tolC growth inh)
CC(NC(=O)Nc1nnc(C(F)(F)F)s1)N1C(=O)C2C3C=CC(C3)C2C1=O (stereo unspecified)	none (no result: Mac1 fbg enh, Mac1 fbg inh)
CC(Cc1cccs1)NC(=O)Nc1ccc(Cl)c(Cl)c1 (stereo unspecified)	none (no result: tolC growth inh)
COc1cc(CNc2ccc(O)cc2)cc(Br)c1OCc1ccccc1F	none (no result: tolC growth inh, E coli WT exp)
Cc1cccc(C(=O)c2cnc3ccccc3c2-c2ccccc2)c1	Mac1 fbg inh 59 (no result: tolC growth inh)
CCOC(=O)C1=C(N)OC2=C(C(=O)CCC2)C1c1ccccc1OCC (stereo unspecified)	none
O=C(c1ccc2c(=O)n(C3CCCC3)c(=S)[nH]c2c1)N1CCc2ccccc21	none (no result: tolC growth inh)
Cc1cc(/C=C(/C#N)c2cccc(F)c2)c(C)n1-c1cccnc1	tolC growth inh 99
CSc1ccc(-c2cc(=O)c3ccccc3o2)cc1	tolC growth inh 61
O=C(Nc1ccc2oc(=O)ccc2c1)c1cccnc1Cl	none (no result: Mac1 fbg enh, tolC growth inh, Mac1 fbg inh)
O=c1cc(C(F)(F)C(F)F)oc2ccccc12	none (no result: tolC growth inh)
CC1CCC(C(C)C)C(OC(=O)Cn2c(-c3ccccc3)[n+](C)c3ccccc32)C1 (stereo unspecified)	Mac1 fbg inh 99 (no result: tolC growth inh, E coli WT exp)
Cc1ccc2nc(N3CC(=O)Nc4ccccc43)nc(-c3ccccc3)c2c1	none (no result: tolC growth inh, E coli WT exp)
Cc1ccc(C)c(Cn2nnc3c(=O)[nH]c(C4CCN(C(=O)c5cccs5)CC4)nc32)c1	tolC growth inh 64
CCCCOc1ccc(C(=O)Nc2ccncc2)cc1	Mac1 fbg inh 96
O=C(CSc1nnnn1C1CCCCC1)Nc1nc2c(s1)CCCC2	tolC growth inh 98
Clc1ccc(CCNc2ncnc3nc[nH]c23)cc1	Mac1 fbg inh 60
CCC(C)(C)n1nnnc1C(c1cc2ccc(OC)cc2[nH]c1=O)N1CCc2ccccc2C1 (stereo unspecified)	tolC growth inh 78
CCOC(=O)N1CCN(Cc2nc(N)nc(Nc3ccc(Oc4ccccc4)cc3)n2)CC1	none
CCOc1ccccc1C(=O)NC(C(=O)OCC(=O)Nc1nnc(-c2ccccc2)o1)C(C)C (stereo unspecified)	tolC growth inh 87 (no result: Mac1 fbg enh, Mac1 fbg inh)
COc1cccc(C(=O)Nc2nnc(-c3cccs3)o2)c1	tolC growth inh 69, E coli WT exp 80
Cc1cccc(-c2cc(C(=O)NCc3ccccn3)c3ccccc3n2)c1	none (no result: tolC growth inh, E coli WT exp)
CCOc1ccc(OCCSc2nnnn2C2CCCCC2)cc1	tolC growth inh 65
O=C(CNC(=O)c1ccc(-c2ccccc2)cc1)OCc1ccc(Br)cc1	none (no result: tolC growth inh, E coli WT exp)
Cc1ccc(C(=O)N(c2ccccc2)C2CC(C)N(C(=O)c3ccco3)c3ccccc32)cc1 (stereo unspecified)	none (no result: tolC growth inh)
O=C(CSc1cn(CCNC(=O)c2cccs2)c2ccccc12)NC1CCCC1	none (no result: tolC growth inh)
CCOC(=O)N1CCN(C(=O)C(=O)NNC(=O)COc2ccc(Cl)cc2)CC1	none (no result: tolC growth inh, E coli WT exp)
CC(C)C(c1nnnn1C1CCCC1)N1CCCc2ccccc21 (stereo unspecified)	tolC growth inh 74 (no result: Mac1 fbg enh, Mac1 fbg inh)
O=C(CSc1nc(-c2ccccc2)c(-c2ccccc2)[nH]1)N1CCN(S(=O)(=O)c2ccccc2)CC1	none (no result: tolC growth inh)
O=C(Nc1cccnc1)C1COc2ccccc2O1 (stereo unspecified)	none (no result: Mac1 fbg enh, tolC growth inh, Mac1 fbg inh)
Fc1ccc(-c2cc(C(F)(F)F)nc(NCC3CCCO3)n2)cc1 (stereo unspecified)	tolC growth inh 100
COc1cccc(C(=O)Nc2nnc(-c3ccc(Cl)cc3)o2)c1	tolC growth inh 100 (no result: Mac1 fbg enh, Mac1 fbg inh, E coli WT exp)
COc1ccc(C(c2c(C)[nH]n(-c3ccccc3)c2=O)c2c(C)[nH]n(-c3ccccc3)c2=O)cc1OC	Mac1 fbg inh 52 (no result: tolC growth inh, E coli WT exp)
COc1ccc(-c2[nH]ncc2-c2cnc(C)s2)c(O)c1	none
CC(C)Cc1[nH]c(=O)c(C#N)c2c1CCCC2	none
CCOC(=O)c1ccc2nc(NC(=O)C(C)C)sc2c1	none (no result: Mac1 fbg enh, Mac1 fbg inh)
CCN=c1scc(-c2ccc3c(c2)NC(=O)CO3)n1N=C1CCCC1	Mac1 fbg inh 98
CCc1ccc(C(=O)N/N=C/c2cccc3ccccc23)nc1	none (no result: tolC growth inh, E coli WT exp)
CCc1ccc(-c2nc(CSCC(=O)N3CCN(c4ncccn4)CC3)c(C)o2)cc1	Mac1 fbg inh 79
CCSCC1COC(c2cccn2Cc2ccc(C)cc2)=N1 (stereo unspecified)	tolC growth inh 61 (no result: Mac1 fbg enh, Mac1 fbg inh)
O=C(N/N=C/C1CCCCC1)c1cc(Cl)ccc1O	E coli WT exp 50 (no result: Mac1 fbg enh, tolC growth inh, Mac1 fbg inh)
CCOc1ccc(-c2nc(C#N)c(N3CCCCCC3)o2)cc1	tolC growth inh 68
COC(=O)c1sccc1NC(=O)c1cc2c(s1)CCCC2	tolC growth inh 61
O=C(CN(Cc1ccco1)C(=O)CNS(=O)(=O)c1ccc(Cl)cc1)NC1CCCCC1	none
CCCCCC/C(=N/O)c1ccccn1	tolC growth inh 100
CONC(=O)C1CCN(C(=O)OCc2ccccc2)CC1	none (no result: tolC growth inh)
COc1cccc(C(=O)Nc2nnc(-c3ccc(F)cc3)o2)c1	none (no result: Mac1 fbg enh, Mac1 fbg inh, E coli WT exp)
CCOC(=O)N1CCN(S(=O)(=O)c2ccc(OCC)c3ccccc23)CC1	tolC growth inh 65
COc1ccc(C(=O)N2c3cc4c(cc3C(C)=CC2(C)C)OCO4)cc1	tolC growth inh 74 (no result: Mac1 fbg inh)
CCn1cc(C(=O)OC(C)C(=O)Nc2c(C)n(C)n(-c3ccccc3)c2=O)c(=O)c2ccc(C)nc21 (stereo unspecified)	tolC growth inh 99
